We go through 3 molecules from paper PMC6420784 (Clinical lung cancer, 2018).

SMILES strings stand for the structures. “And” between values parts separate entries of the source, which are not always exact repeats. Equal entries are not always repeated. Marks after values point to notes of the source that are not given here.

Series [1] can be described thus: Plasma pharmacokinetics of momelotinib and M-21. The format is in vivo, human. As to conditions: for Cmax and AUCtau with b.i.d. dosing: across 100 mg and 150 mg dose levels (dose levels 2B, 3, and I); for dose proportionality of Cmax and AUCtau: day 15 of cycle 1, between dose level 1 (100 mg q.d.) and dose level 2A (200 mg q.d.); for Cmax / Tmax / half-life: human, oral; for Cmax: mean (%CV); for Cmax / Tmax / half-life / AUCtau, mean (%CV): momelotinib in plasma; for Tmax: median (Q1, Q3); for half-life: t1/2, median (Q1, Q3).

The subject of series [2] is patients with KRAS-mutated metastatic NSCLC. The series can be described thus: Phase Ib safety: adverse events, dose-limiting toxicities, MTD. The conditions noted are these: for patients with AEs leading to dose interruptions or dose modifications: all dose levels, of the named drug. The format is in vivo, human. In short, it runs like this: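 Two 3 + 3 escalations. First, JAK/TBK1 inhibitor 100–200 mg q.d. or b.i.d. with MEK1/2 inhibitor 1.0 mg q.d. (level −1: 100 mg with 0.5 mg). Then MEK inhibitor 1.5 and 2.0 mg q.d. at the other drug's MTD. DLTs scored over the first 28-day cycle. MTD was the level below that with ≥2 DLTs. AEs recorded from first dose to 30 days post-dose, coded by MedDRA 19.1 and graded by CTCAE 4.03.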

Series [3] concerns myelofibrosis patients. As to conditions: once daily (q.d.), previously established; cited from earlier work.
Series [4] relates to KRAS-mutated metastatic NSCLC. The series can be described thus: Phase Ib efficacy: tumor response per RECIST, PFS, OS. The format is in vivo, human. As to conditions: all 21 patients, n = 10. The gist of the method: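 Open-label, nonrandomized phase Ib in platinum-treated, refractory KRAS-mutated metastatic NSCLC (ECOG 0–1, measurable disease). Patients dosed until progression, unacceptable toxicity, consent withdrawal or refusal. CT at baseline and every 8 weeks, scored by RECIST 1.1. DCR at week 8 (CR+PR+SD) and ORR (CR+PR) given per dose level with Clopper–Pearson 90% CIs. PFS and OS by Kaplan–Meier. All enrolled patients analysed.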

The test system of series [5] is previously treated KRAS-mutated advanced NSCLC. The conditions noted are these: single-agent trametinib 2.0 mg q.d., 10 of 86 patients; cited from earlier work.
The mark [6] stands for this setting: plasma, day 15 of cycle 1, M1: momelotinib 100 mg q.d. with trametinib 1.0 mg q.d.
The mark [7] stands for this setting: plasma, day 15 of cycle 1, M2A: momelotinib 200 mg q.d. with trametinib 1.0 mg q.d.
Where [8] appears, read: plasma, day 15 of cycle 1, M2B: momelotinib 100 mg b.i.d. with trametinib 1.0 mg q.d.
Setting [9] is: plasma, day 15 of cycle 1, M3: momelotinib 150 mg b.i.d. with trametinib 1.0 mg q.d.
Where [10] appears, read: plasma, day 15 of cycle 1, TI: momelotinib 150 mg b.i.d. with trametinib 1.5 mg q.d.

As for `N#CCNC(=O)c1ccc(-c2ccnc(Nc3ccc(N4CCOCC4=O)cc3)n2)cc1` [M-21], in series [1], the “Cmax and AUCtau with b.i.d. dosing” value is listed as “similar”. Further, the “dose proportionality of Cmax and AUCtau” value in series [1] was “more than dose-proportional increases”. Moreover, the “M-21/Momelotinib Ratio, AUCtau, mean (%CV)” value in series [1] (setting [6]) was 2.6 (44.6); in series [1] (setting [7]), 1.7 (52.8); in series [1] (setting [9]), 1.3 (40.3); in series [1] (setting [10]), 1.4 (20.6). For the same molecule, the “M-21/Momelotinib Ratio, Cmax, mean (%CV)” value in series [1] (setting [6]) is given as 2.2 (52.0); in series [1] (setting [7]), 1.2 (47.2); in series [1] (setting [8]), 1.7 (38.3); in series [1] (setting [9]), 1.3 (25.8); in series [1] (setting [10]), 1.1 (13.7). The “M-21/Momelotinib Ratio, AUCtau, mean” value in series [1] (plasma, day 15 of cycle 1, M2B: momelotinib 100 mg b.i.d. with trametinib 1.0 mg q.d., n = 1) was 2.7^c.
As for `N#CCNC(=O)c1ccc(-c2ccnc(Nc3ccc(N4CCOCC4)cc3)n2)cc1` [Momelotinib, momelotinib], the “patients who discontinued because of AEs” value in series [2] (all 21 patients, n = 9) is recorded as 42.9%. Besides, the “patients with AEs leading to dose interruptions or dose modifications” value in series [2] is given as 47.6%. Moreover, the “maximum tolerated dose (MTD) of momelotinib” value in series [2] (b.i.d., in combination with trametinib 1.0 mg q.d. (dose level M3)) is 150 mg. Further, in series [3], the “MTD of momelotinib as a single agent” value is 200 mg. Moreover, the “patients who discontinued because of PD” value in series [4] stood at 47.6%. For the same molecule, the “Cmax and AUCtau with b.i.d. dosing” value in series [1] is given as “similar”. Also, the “dose proportionality of Cmax and AUCtau” value in series [1] is “more than dose-proportional increases”. Besides, the “maximum momelotinib plasma concentrations” value is “approximately 300 ng/mL” in series [1] (discussion summary) and 0.72 µmol/L in series [1] (equal to approximately 300 ng/mL). The highest concentration (Cmax) stood at 136 ng/mL in series [1] (setting [6]); 572 ng/mL in series [1] (setting [7]); 318 ng/mL in series [1] (setting [8]); 290 ng/mL in series [1] (setting [9]); 359 ng/mL in series [1] (setting [10]). Further, the time of peak concentration (Tmax) was determined as 1.9 h in series [1] (setting [6]), 2 h in series [1] (setting [7]), 0.9 h in series [1] (setting [8]) and 1.1 h in series [1] (setting [9]). Further, the half-life in series [1] (setting [6]) is 6.9 h; in series [1] (setting [7]) it was 8.7 h; in series [1] (setting [8]), 8.3 h; in series [1] (setting [9]) it was 6.1 h. Further, the “AUCtau, mean (%CV)” value is given as 774.3 (47.1) ng/mL/h in series [1] (day 15 of cycle 1, M1: momelotinib 100 mg q.d. with trametinib 1.0 mg q.d.); 3901.9 (48.2) ng/mL/h in series [1] (day 15 of cycle 1, M2A: momelotinib 200 mg q.d. with trametinib 1.0 mg q.d.); 2568.3 (53.0) ng/mL/h in series [1] (day 15 of cycle 1, M2B: momelotinib 100 mg b.i.d. with trametinib 1.0 mg q.d.); 2214.1 (71.5) ng/mL/h in series [1] (day 15 of cycle 1, M3: momelotinib 150 mg b.i.d. with trametinib 1.0 mg q.d.); 1871.1 (8.2) ng/mL/h in series [1] (day 15 of cycle 1, TI: momelotinib 150 mg b.i.d. with trametinib 1.5 mg q.d.).
`CC(=O)Nc1cccc(-n2c(=O)n(C3CC3)c(=O)c3c(Nc4ccc(I)cc4F)n(C)c(=O)c(C)c32)c1` [trametinib]: the “patients with AEs leading to dose interruptions or dose modifications” value in series [2] is 52.4%. Also, the “maximum tolerated dose (MTD) of trametinib” value in series [2] (q.d., in combination with momelotinib 150 mg b.i.d. (dose level M3)) is 1.0 mg and 1 mg. Besides, the PR in series [5] is on record as 11.6%.
